According to ChEMBL document CHEMBL3259693, “Multitarget drug discovery for tuberculosis and other infectious diseases” (J Med Chem, 2014):
In brackets after ≈: the same amount, converted by molar mass. Activity calls are given as the source filed them. The rule behind the calls is not given here.

Legend:
[1] = Inhibition of Mycobacterium tuberculosis MenA
[2] = test system: Mycobacterium tuberculosis; assay: Antimicrobial activity against Mycobacterium tuberculosis H37Rv; assay type: functional
[3] = test system: Mycobacterium tuberculosis; assay: microbe, parasite or virus in culture; assay type: functional; conditions: ATCC 27294
[4] = test system: Mycolicibacterium smegmatis; assay: microbe, parasite or virus in culture; assay type: functional; conditions: ATCC 700084
Bacillus subtilis = assay: Antimicrobial activity against Bacillus subtilis subsp. subtilis ATCC 6051 after 12 to 16 hrs by microbroth dilution method; assay type: functional, organism-based
Escherichia coli [5] = assay: microbe, parasite or virus in culture; assay type: functional, organism-based; conditions: ATCC 29425, 3 h
Saccharomyces cerevisiae = assay: Antimicrobial activity against Saccharomyces cerevisiae ATCC 208352 after 48 hrs by microbroth dilution method; assay type: functional, organism-based; conditions: ATCC 208352, 48 h
Candida albicans = assay: Antimicrobial activity against Candida albicans CAI-4; assay type: functional, organism-based
Plasmodium falciparum = assay: Antimicrobial activity against Plasmodium falciparum 3D7 by intraerythrocytic assay; assay type: functional, organism-based
MCF7 = assay: Cytotoxicity against human MCF7 cells assessed as growth inhibition by MTT assay; assay type: cell-based
[6] = Therapeutic index, ratio of IC50 for human MCF7 cells to IC50 for Plasmodium falciparum 3D7; assay type: cell-based; conditions: MCF7 cells versus Plasmodium falciparum 3D7, read-out: Ratio IC50
Escherichia coli [7] = assay: Ratio of IC50 for Escherichia coli ATCC 29425 in presence of 10% fetal bovine serum to IC50 for Escherichia coli ATCC 29425; assay type: functional
In short: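 E. coli broth microdilution in LB. Culture was grown to OD600 ~0.4, diluted 500-fold, and exposed to compound from 0.3 mM, 2× serially diluted to 292 nM. Plates ran 3 h at 37 °C with or without 10% FBS. Viability was read by MTT at 570 nm, and IC50 was obtained by non-linear regression.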

[8] = Inhibition of Mycobacterium tuberculosis cis-farnesyl diphosphate synthase
[9] = Inhibition of Mycobacterium tuberculosis cis-decaprenyl diphosphate synthase
[10] = Inhibition of Plasmodium vivax geranylgeranyl diphosphate synthase
[11] = Inhibition of Staphylococcus aureus undecaprenyl diphosphate synthase
[12] = Inhibition of Escherichia coli undecaprenyl diphosphate synthase
[13] = Inhibition of Staphylococcus aureus farnesyl diphosphate synthase
[14] = target: T1, Geranylgeranyl pyrophosphate synthase (Homo sapiens, UniProt O95749); assay: Inhibition of human geranylgeranyl diphosphate synthase
T1 sequence (O95749 whole entry): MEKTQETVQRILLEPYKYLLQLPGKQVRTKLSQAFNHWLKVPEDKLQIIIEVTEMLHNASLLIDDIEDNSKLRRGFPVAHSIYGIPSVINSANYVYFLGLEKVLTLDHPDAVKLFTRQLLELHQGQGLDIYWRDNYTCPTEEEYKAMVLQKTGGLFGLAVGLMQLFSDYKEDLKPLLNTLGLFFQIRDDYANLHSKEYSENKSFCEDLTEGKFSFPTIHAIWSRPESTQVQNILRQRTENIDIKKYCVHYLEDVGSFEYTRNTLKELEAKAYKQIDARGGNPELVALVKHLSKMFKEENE

[15] = target: T2, 4,4'-diapophytoene synthase (Staphylococcus aureus, UniProt A9JQL9); assay: Inhibition of Staphylococcus aureus CrtM
T2 sequence (A9JQL9 whole entry): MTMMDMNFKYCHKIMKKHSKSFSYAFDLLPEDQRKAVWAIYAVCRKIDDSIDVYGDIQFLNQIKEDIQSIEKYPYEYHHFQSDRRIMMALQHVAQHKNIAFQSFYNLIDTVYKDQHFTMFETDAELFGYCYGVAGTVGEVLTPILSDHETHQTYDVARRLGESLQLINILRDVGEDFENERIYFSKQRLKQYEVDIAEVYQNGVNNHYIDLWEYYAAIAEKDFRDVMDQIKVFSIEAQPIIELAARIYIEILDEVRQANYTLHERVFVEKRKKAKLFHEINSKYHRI

Squalene synthase = target: T3, Squalene synthase (Homo sapiens, UniProt P37268); assay: Inhibition of human SQS
T3 sequence (P37268 whole entry): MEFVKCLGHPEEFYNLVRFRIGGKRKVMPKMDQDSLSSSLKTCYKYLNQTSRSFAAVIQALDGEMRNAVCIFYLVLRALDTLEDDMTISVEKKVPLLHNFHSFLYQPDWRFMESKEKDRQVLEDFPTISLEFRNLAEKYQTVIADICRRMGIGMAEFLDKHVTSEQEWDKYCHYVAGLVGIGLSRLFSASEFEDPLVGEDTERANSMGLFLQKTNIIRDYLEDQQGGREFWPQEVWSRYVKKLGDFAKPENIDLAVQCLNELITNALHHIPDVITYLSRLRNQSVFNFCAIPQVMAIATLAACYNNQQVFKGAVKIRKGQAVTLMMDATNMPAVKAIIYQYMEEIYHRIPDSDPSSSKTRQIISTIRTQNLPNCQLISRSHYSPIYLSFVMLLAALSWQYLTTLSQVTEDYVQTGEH

[16] = Inhibition of Mycobacterium smegmatis MenA; set-up: species or system Mycolicibacterium smegmatis
[17] = Inhibition of Mycobacterium smegmatis MenG using radiolabeled S-adenosylmethionine as substrate after 1 hr by liquid scintillation counting analysis; set-up: species or system Mycolicibacterium smegmatis
[18] = test system: Mycolicibacterium smegmatis; assay: Inhibition of respiration in Mycobacterium smegmatis after 5 mins by methylene blue reduction assay in presence of NADH; assay type: functional, organism-based
[19] = test system: Mycolicibacterium smegmatis; assay: Disruption of membrane potential in Mycobacterium smegmatis by DisC3(5) probe-based fluorescence spectrophotometry; assay type: functional, organism-based
[20] = Inhibition of Escherichia coli N-terminal strep-tagged MenA expressed in Escherichia coli C43 (DE3) assessed as demethylmenaquinone-3 formation after 30 mins by HPLC analysis
Escherichia coli [21] = assay: Induction of collapse in deltapH in Escherichia coli inverted membrane vesicles by 31P NMR spectroscopy; assay type: functional, organism-based
[22] = test system: Mycobacterium tuberculosis; assay: Antimicrobial activity against Mycobacterium tuberculosis H37Rv incubated for 7 days measured after 28 days by resazurin microplate reduction assay; assay type: functional
In short: (§1)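 Resazurin microplate reduction assay (REMA) on actively growing M. tuberculosis H37Rv. Drug tested from 10 ng/mL to 10 μg/mL. Medium was supplemented with 0, 10, 100 or 1000 μM menaquinone-4 (MK-4) to test quinone rescue. Activity was read as loss of resazurin reduction to fluorescent resorufin, giving an MIC.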

[23] = test system: Mycobacterium tuberculosis; assay: Antimicrobial activity against nonreplicating streptomycin-starved Mycobacterium tuberculosis 18b at 1 ug/ml incubated for 7 days measured after 28 days by resazurin microplate reduction assay; assay type: functional
[24] = test system: Mycobacterium tuberculosis; assay: Antimicrobial activity against Mycobacterium tuberculosis H37Rv incubated for 7 days measured after 28 days by resazurin microplate reduction assay in presence of MK-4; assay type: functional; in short: as §1
[25] = Inhibition of Mycobacterium smegmatis malate dehydrogenase using malate as substrate by MTT assay; set-up: species or system Mycolicibacterium smegmatis
In short: (§2)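 M. smegmatis membrane preparation with 5 mM KCN. Dehydrogenase activity was followed as MTT reduction at 570 nm after adding substrate: NADH (Complex I plus NDH-2), deamino-NADH (Complex I only), succinate, malate or lactate. IC50 values were derived from these rates.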

[26] = Therapeutic index, ratio of IC50 for human MCF7 cells to MIC for Mycobacterium tuberculosis ATCC 27294; assay type: cell-based; conditions: MCF7 cells versus Mycobacterium tuberculosis ATCC 27294, read-out: TI
[27] = Inhibition of Mycobacterium smegmatis electron transport protein complex 1 using NADH as substrate by MTT assay; set-up: species or system Mycolicibacterium smegmatis; in short: as §2
[28] = Inhibition of Mycobacterium smegmatis NADH dehydrogenase using […] by MTT assay; set-up: species or system Mycolicibacterium smegmatis; in short: as §2
[29] = Inhibition of Mycobacterium smegmatis electron transport protein complex 1 using deamino-NADH as substrate by MTT assay; set-up: species or system Mycolicibacterium smegmatis; in short: as §2
[30] = Inhibition of Mycobacterium smegmatis succinate dehydrogenase using succinate as substrate by MTT assay; set-up: species or system Mycolicibacterium smegmatis; in short: as §2
[31] = Inhibition of Mycobacterium smegmatis lactate dehydrogenase using lactate as substrate by MTT assay; set-up: species or system Mycolicibacterium smegmatis; in short: as §2
[32] = test system: Mycolicibacterium smegmatis; assay: Induction of collapse in deltapH in Mycobacterium smegmatis inverted membrane vesicles at 30 to 150 uM by 31P NMR spectroscopy; assay type: functional

CC(C)=CCC/C(C)=C/CNCCNC1C2CC3CC(C2)CC1C3 (centres undefined) [SQ109]
IC50 [1]: 9 µM
MIC [2]: 0.7 µM (≈ 0.231 µg/mL)
MIC [3]: 0.3 µM (≈ 0.0992 µg/mL)
MIC [4]: 9.4 µM (≈ 3.11 µg/mL)
IC50 (Bacillus subtilis): 23 µM
IC50 (Escherichia coli [5]): 8.5 µM
IC50 (Saccharomyces cerevisiae): 3.3 µM
IC50 (Candida albicans): 10 µM
IC50 (Plasmodium falciparum): 3 µM
IC50 (MCF7): 18 µM
selectivity ratio [6]: 18
Ratio IC50 (Escherichia coli [7]): 1.6
IC50 [8]: ≥ 50 µM
IC50 [9]: ≥ 50 µM
IC50 [10]: ≥ 50 µM
IC50 [11]: ≥ 50 µM
IC50 [12]: ≥ 50 µM
IC50 [13]: ≥ 50 µM
IC50 [14]: 4.5 µM
IC50 [15]: 100 µM
IC50 (Squalene synthase): 100 µM
IC50 [16]: 4.8 µM
IC50 [17]: 13 µM
IC50 [18]: 58 µM
EC50 [19]: 20 µg/mL (≈ 60.5 µM)
IC50 [19]: 55 µM
IC50 [20]: 3.3 µM
IC50 (Escherichia coli [21]): 0.8 µM
MIC [22]: 0.15 µg/mL (≈ 0.454 µM)
MIC [23]: 1 µg/mL (≈ 3.03 µM)
MIC [24]: 1 µg/mL
IC50 [25]: 10 µg/mL (≈ 30.3 µM)
selectivity ratio [26]: 120
IC50 [27]: 30 µg/mL (≈ 90.8 µM)
IC50 [28]: 30 µg/mL (≈ 90.8 µM)
IC50 [29]: 30 µg/mL (≈ 90.8 µM)
IC50 [30]: 30 µg/mL (≈ 90.8 µM)
IC50 [31]: 30 µg/mL (≈ 90.8 µM)
Activity [32]: Active
